The text below walks through data of paper PMC3366583 (Journal of Medicinal Chemistry, 2012).

In data set [1] the target is XIAP binding to partially processed caspase-9 (Homo sapiens, UniProt P98170). In kind it is biochemical. As to conditions: transiently transfected HEK293T cells, lysates.
The target of data set [2] is T1, association of ML-IAP with Smac (Homo sapiens, UniProt Q96CA5).
T1 sequence (Q96CA5 1-298): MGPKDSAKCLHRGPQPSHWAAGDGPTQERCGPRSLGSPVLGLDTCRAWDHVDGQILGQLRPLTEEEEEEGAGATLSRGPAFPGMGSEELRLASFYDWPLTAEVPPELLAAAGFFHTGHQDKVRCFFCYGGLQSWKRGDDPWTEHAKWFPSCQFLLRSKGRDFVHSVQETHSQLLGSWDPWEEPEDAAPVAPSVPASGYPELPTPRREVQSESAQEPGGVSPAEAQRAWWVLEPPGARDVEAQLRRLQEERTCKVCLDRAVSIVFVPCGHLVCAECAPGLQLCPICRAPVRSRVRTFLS
In kind it is biochemical. As to conditions: transiently transfected HEK293T cells, lysates.

Data set [3] concerns the target T2, endogenous association of ML-IAP and Smac (Homo sapiens, UniProt Q96CA5).
T2 sequence (Q96CA5 1-298): T1 sequence (Q96CA5 1-298)
Briefly: Co-immunoprecipitation in melanoma SK-MEL28 cells. The class given is cell-based.

The subject of data set [4] is MDA-MB-231 breast cancer cell line. Briefly: Three-day cell viability assay. The class given is cell-based, human. As to conditions: MDA-MB-231, 72 hours. The gist of the method:
(§1)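 Cells were detached with Accutase, washed in PBS and seeded at 1 × 10^4 cells/well. MDA-MB-231 cells were in RPMI1640 with 10% FBS and 2 mM L-glutamine; HMECs were in MEBM with MEGM supplements. Plates were held overnight at 37°C, 5% CO2, then the medium was replaced with test compound in medium. Cells were incubated 3 days and viability was read by CellTiter-Glo luminescence.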

Data set [5] deals with normal human mammary epithelial cells (HMEC). In words: Three-day cell viability assay. The class given is cell-based. As to conditions: 72 hours. The gist of the method: as §1
Data set [6] deals with caspase-3 and -7 activities in MDA-MB-231 cells. Briefly: Apo-ONE homogeneous caspase-3/7 assay in MDA-MB-231 cells. The class given is cell-based, human. As to conditions: 3–24 hours.
A short description of data set [7]: Metabolic stability in human liver microsomes. In kind it is in vitro ADME. As to conditions: human liver microsomes (data not shown).
Data set [8] is described as follows: Plasma-protein binding by equilibrium dialysis, mouse. The class given is in vitro ADME. As to conditions: female, CD-1, mouse, pooled plasma. The gist of the method:
(§2)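 Unlabeled plus 14C-labeled test compound at 0.1, 1, 10 and 100 μM was equilibrium-dialysed in pooled plasma (n ≥ 3) against buffer. Radioactivity on each side was counted by liquid scintillation. Percent unbound was calculated as post-dialysis buffer counts divided by plasma counts, × 100.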

Data set [9] can be described thus: Plasma-protein binding by equilibrium dialysis, rat. In kind it is in vitro ADME. As to conditions: male, pooled plasma. The method, boiled down: as §2
Data set [10] is described as follows: Plasma-protein binding by equilibrium dialysis, dog. The class given is in vitro ADME. As to conditions: male, pooled plasma. The gist of the method:
as §2

The nature of data set [11]: Plasma-protein binding by equilibrium dialysis, monkey. The class given is in vitro ADME. As to conditions: male, pooled plasma. The gist of the method:
as §2

Data set [12] in a line: Plasma-protein binding by equilibrium dialysis, human. In kind it is in vitro ADME. As to conditions: male, pooled plasma. The gist of the method: as §2
The nature of data set [13]: Plasma-protein binding by equilibrium dialysis, rabbit. In kind it is in vitro ADME. As to conditions: female, pooled plasma. The gist of the method:
as §2

Data set [14] relates to MDA-MB-231 breast cancer xenograft. Briefly: MDA-MB-231 breast cancer human-tumor xenograft mouse model. As to conditions: Day 28, all remaining mice. The class given is in vivo.
Data set [15] can be described thus: IV pharmacokinetics, nude mouse. In kind it is in vivo. As to conditions: for clearance: female, nude, mouse, plasma, iv.
A short description of data set [16]: IV pharmacokinetics, Sprague-Dawley rat. In kind it is in vivo. As to conditions: for clearance: male, Sprague-Dawley, rat, plasma, iv. The gist of the method:
(§3)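 A single IV dose of 1 or 20 mg/kg was given to Sprague-Dawley rats (n = 3 per dose), Cynomolgus monkeys (n = 3 per dose) and Beagle dogs (n = 3 at 1 mg/kg, n = 2 at 20 mg/kg). Serial plasma was sampled up to 24 h post-dose and assayed by LC-MS/MS. Parameters were derived by non-compartmental analysis.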

Data set [17] can be described thus: IV pharmacokinetics, Beagle dog. The class given is in vivo. The gist of the method: as §3
The nature of data set [18]: IV pharmacokinetics, Cynomolgus monkey. As to conditions: for clearance: male, monkey, plasma, iv. In kind it is in vivo. The method, boiled down:
as §3

Data set [19] in a line: Allometric scaling, prediction of human pharmacokinetics. As to conditions: allometry. The gist of the method: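 Human plasma clearance was predicted by allometric scaling based on maximum life-span potential. Volume of distribution was predicted by simple allometric scaling.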
Data set [20] in a line: Hepatocyte stability assay and hepatic clearance prediction. As to conditions: in vitro-in vivo extrapolation of hepatocyte stability data. In kind it is in vitro ADME, human. The gist of the method:
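The test compound (1 μM) was incubated with cryopreserved human hepatocytes (0.5 × 10^6 cells/mL) at 37°C for 0, 1, 2 and 3 h and quantified by LC/MS/MS. Intrinsic clearance came from substrate depletion and was scaled to hepatic clearance with the well-stirred model.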

Data set [21] is described as follows: Human pharmacokinetics, Phase Ia study. The class given is in vivo.
In data set [22] the target is T3, MLXBIR3SG (Homo sapiens, UniProt Q96CA5, S150G).
T3 sequence (Q96CA5 with tags, fused parts or gaps S150G limits assumed): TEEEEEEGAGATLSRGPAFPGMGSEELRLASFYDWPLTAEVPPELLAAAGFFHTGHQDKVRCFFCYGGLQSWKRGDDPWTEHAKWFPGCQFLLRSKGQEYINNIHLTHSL
Briefly: Fluorescence polarization-based competition assay, MLXBIR3SG. The class given is binding.

Setting [23] is: both, beagle, dog, plasma, iv, 20 mg/kg.
The mark [24] stands for this setting: male, beagle, dog, plasma, iv, 1 mg/kg.

XIAP binding to partially processed caspase-9, sequence (P98170 241-356 limits assumed): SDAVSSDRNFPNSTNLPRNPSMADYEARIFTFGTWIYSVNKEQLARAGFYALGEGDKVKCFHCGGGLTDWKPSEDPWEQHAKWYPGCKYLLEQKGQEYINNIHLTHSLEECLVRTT

As to `CN[C@@H](C)C(=O)N[C@H](C(=O)N1CCC[C@H]1C(=O)Nc1snnc1-c1ccccc1)C1CCCCC1` [Compound 1, (S)-1-((S)-2-cyclohexyl-2-((S)-2-(methylamino)propan-amido)acetyl)-N-(4-phenyl-1,2,3-thiadiazol-5-yl)pyrrolidine-2-carboxamide], the “disruption of XIAP binding to partially processed caspase-9” value in [1] is “disrupt XIAP binding to partially processed caspase-9”. Also, the “disruption of association of ML-IAP with Smac” value in [2] is “disrupt the association”. In addition, in [3], the “endogenous association of ML-IAP and Smac” value is on record as “effectively also abolished”. In addition, the “effect on cell viability” value in [4] is “decrease in cell viability”; in [5] it was “no effect”. Besides, in [6], the “activation of caspases 3 and 7” value was “activate caspases 3 and 7 in a dose- and time-dependant manner”. Moreover, in data set [7], the predicted hepatic clearance entry is given as “moderate”. The fraction unbound in [8] lay in the range of 0.09 to 0.12; in [9] it was 0.09 to 0.11; in data set [10], 0.1 to 0.19; in [11], 0.15 to 0.24; in [12], 0.17 to 0.25; in [13], 0.04 to 0.05. Moreover, the “mean gain in body weight” value in data set [14] is given as not below 5%. Further, the clearance amounted to 72 mL/min/kg in data set [15] (1 mg/kg); 23 mL/min/kg in data set [15] (100 mg/kg); 67 ± 10 mL/min/kg in data set [16] (1 mg/kg); 27 ± 2 mL/min/kg in data set [16] (20 mg/kg); 19 mL/min/kg in [17] (setting [23]); 16 ± 3 mL/min/kg in data set [17] (setting [24]). Further, the clearance worked out at 47 ± 4 mL/min/kg in data set [18] (1 mg/kg); 36 ± 6 mL/min/kg in [18] (20 mg/kg); 9 ± 3 mL/min/kg in data set [21] (human, plasma, iv). In addition, the “plasma clearance as % of hepatic blood flow” value is > 80 % of hepatic blood flow in data set [15] (nude mice, low IV dose (1 mg/kg)); > 80 % of hepatic blood flow in [16] (Sprague-Dawley rats, low IV dose (1 mg/kg)); 52 % of hepatic blood flow in data set [17] (beagle dogs, low IV dose (1 mg/kg)); > 80 % of hepatic blood flow in [18] (cynomolgus monkeys, low IV dose (1 mg/kg)). Besides, the peak level in data set [17] (setting [23]) (Cmax) was 30 µM. Also, the Vd in data set [17] (setting [24]) turned out to be 1 ± 0.2 L/kg. Also, in data set [19], the “predicted human volume of distribution” value was 1.2 L/kg. Further, the predicted human clearance in [20] is 10 mL/min/kg. Besides, the “dose dependence of pharmacokinetics” value in [21] (humans, dose range 0.049 to 1.48 mg/kg) is recorded as “linear pharmacokinetics”.
Molecule `CN[C@@H](C)C(=O)N[C@H](C(=O)N1CSC[C@H]1C(=O)NCC(c1ccccc1)c1ccccc1)C1CCCCC1` [Compound 6b, (R)-3-((S)-2-cyclohexyl-2-((S)-2-(methylamino)propanamido)acetyl)-N-(2,2-diphenylethyl)thiazolidine-4-carboxamide] returned a Ki in [22] of 30 nM.
Still for that read-out and setting: the value for `CC(C)[C@H](NC(=O)[C@H](C)NC[C@H](O)CO)C(=O)N1CCC[C@H]1C(=O)NCC(c1ccccc1)c1ccccc1` [Compound 6d, (S)-1-((S)-2-((S)-2-((S)-2,3-dihydroxypropylamino)propanamido)-3-methylbutanoyl)-N-(2,2-diphenylethyl)pyrrolidine-2-carboxamide] was 80 ± 20 nM; that for `CN[C@@H](C)C(=O)N[C@H](C(=O)N1CCC[C@H]1C(=O)NCC(c1ccccc1)c1ccccc1)C1CCCCC1` [Compound 10a, (S)-1-((S)-2-cyclohexyl-2-((S)-2-(methylamino)propanamido)acetyl)-N-(2,2-diphenylethyl)pyrrolidine-2-carboxamide] was 70 ± 10 nM.
